In ChEMBL document CHEMBL1139462, “Identification of novel and improved antimitotic agents derived from noscapine” (J Med Chem, 2005):
The source made the active and inactive calls. The calls are words filed in the database; no cut-off is given here.

Legend:
[1] = test system: A549; test: Effect on cell growth in A549 cells by colony-forming assay; type: functional, cell-based; settings: Homo sapiens
[2] = test system: A549; test: Effect on cell growth in A549 cells by MTS assay; type: functional, cell-based; settings: Homo sapiens
[3] = Cell cycle arrest in HEK293EBNA cells by accumulation at G2/M phase cell at 1 uM relative to DMSO; type: functional, cell-based; settings: Homo sapiens, HEK293-EBNA
Summary of the method: (§1)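 HEK293 cells were exposed to compound for 16 h at the stated concentration, then analyzed by FACS for cell-cycle distribution (G1, S and G2/M fractions). Profiles were compared with a 0.5% DMSO vehicle control.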

[4] = Cell cycle arrest in HEK293EBNA cells by accumulation at G1 phase cell at 1 uM relative to DMSO; type: functional, cell-based; settings: Homo sapiens, HEK293-EBNA; summary of the method: as §1
[5] = Cell cycle arrest in HEK293EBNA cells by accumulation at S phase cell at 1 uM relative to DMSO; type: functional, cell-based; settings: Homo sapiens, HEK293-EBNA; summary of the method: as §1
[6] = Cell cycle arrest in HEK293EBNA cells by accumulation at G1 phase cell at 5 uM relative to DMSO; type: functional, cell-based; settings: Homo sapiens, HEK293-EBNA; summary of the method: as §1
[7] = Cell cycle arrest in HEK293EBNA cells by accumulation at S phase cell at 5 uM relative to DMSO; type: functional, cell-based; settings: Homo sapiens, HEK293-EBNA; summary of the method: as §1
[8] = Cell cycle arrest in HEK293EBNA cells by accumulation at G2/M phase cell at 5 uM relative to DMSO; type: functional, cell-based; settings: Homo sapiens, HEK293-EBNA; summary of the method: as §1
[9] = Cell cycle arrest in HEK293EBNA cells by accumulation at G1 phase cell at 0.5 uM relative to DMSO; type: functional, cell-based; settings: Homo sapiens, HEK293-EBNA; summary of the method: as §1
[10] = Cell cycle arrest in HEK293EBNA cells by accumulation at G2/M phase cell at 0.5 uM relative to DMSO; type: functional, cell-based; settings: Homo sapiens, HEK293-EBNA; summary of the method: as §1
[11] = Cell cycle arrest in HEK293EBNA cells by accumulation at S phase cell at 0.5 uM relative to DMSO; type: functional, cell-based; settings: Homo sapiens, HEK293-EBNA; summary of the method: as §1
[12] = AUC in mouse at 2 mg/kg, iv; type: ADME, organism-based; parameters: dose 2 mg/kg, route intravenous; settings: plasma
[13] = test system: Mus musculus; test: (§2) Volume of distribution in mouse at 2 mg/kg, iv; type: ADME, organism-based; parameters: dose 2 mg/kg, route intravenous; settings: in vivo
[14] = Cell cycle arrest in HEK293EBNA cells by accumulation at G2/M phase cell at 50 uM relative to DMSO; type: functional, cell-based; settings: Homo sapiens, HEK293-EBNA; summary of the method: as §1
[15] = Cell cycle arrest in HEK293EBNA cells by accumulation at G1 phase cell at 50 uM relative to DMSO; type: functional, cell-based; settings: Homo sapiens, HEK293-EBNA; summary of the method: as §1
[16] = Bioavailability in mouse at 20 mg/kg, po; type: ADME, organism-based; settings: in vivo
[17] = test system: Mus musculus; test: (§3) Half life in mouse at 2 mg/kg, iv; type: ADME, organism-based; parameters: dose 2 mg/kg, route intravenous; settings: in vivo
[18] = Cell cycle arrest in HEK293EBNA cells by accumulation at S phase cell at 50 uM relative to DMSO; type: functional, cell-based; settings: Homo sapiens, HEK293-EBNA; summary of the method: as §1
[19] = molecular target: Tubulin; test: Inhibition of tubulin polymerization; type: protein-complex assay, Homo sapiens
[20] = AUC in mouse at 20 mg/kg, po; type: ADME, organism-based; parameters: dose 20 mg/kg, route oral; settings: plasma
[21] = Cell cycle arrest in HEK293EBNA cells by accumulation at S phase cell at 0.1 uM relative to DMSO; type: functional, cell-based; settings: Homo sapiens, HEK293-EBNA
Summary of the method: (§4)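 HEK293 cells were exposed for 16 h to compound or to a 0.5% DMSO vehicle control. Cell-cycle phase distribution (G1, S, G2/M) was determined by FACS analysis and compared with the DMSO profile.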

[22] = as §2; type: ADME, organism-based; parameters: dose 2 mg/kg, route intravenous; settings: in vivo, read-out: Vdss
[23] = Clearance in mouse at 2 mg/kg, iv; type: ADME, organism-based; parameters: dose 2 mg/kg, route intravenous; settings: in vivo
Summary of the method: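 Pharmacokinetics were measured in mice, with an intravenous dose of 2 mg/kg; the study's oral arm used 20 mg/kg po.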

[24] = test system: NIH3T3; test: Effect on cell growth in nondividing Swiss 3T3 cells at 3 uM by MTS assay; type: functional, cell-based; settings: Mus musculus
Summary of the method: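 Swiss 3T3 cells were tested in either a dividing or a nondividing state. Growth was read out by MTS assay, and an EC50 was derived for the dividing cells.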

[25] = Cell cycle arrest in HEK293EBNA cells by accumulation at G1 phase cell at 0.1 uM relative to DMSO; type: functional, cell-based; settings: Homo sapiens, HEK293-EBNA; summary of the method: as §4
[26] = as §3; type: ADME, organism-based; parameters: dose 2 mg/kg, route intravenous; settings: in vivo
[27] = Cell cycle arrest in HEK293EBNA cells by accumulation at G2/M phase cell at 0.1 uM relative to DMSO; type: functional, cell-based; settings: Homo sapiens, HEK293-EBNA; summary of the method: as §4
[28] = Cell cycle arrest in HEK293EBNA cells by accumulation at G2/M phase cell at 10 uM relative to DMSO; type: functional, cell-based; settings: Homo sapiens, HEK293-EBNA; summary of the method: as §4
[29] = Cell cycle arrest in HEK293EBNA cells by accumulation at S phase cell at 10 uM relative to DMSO; type: functional, cell-based; settings: Homo sapiens, HEK293-EBNA; summary of the method: as §4
[30] = Cell cycle arrest in HEK293EBNA cells by accumulation at G1 phase cell at 10 uM relative to DMSO; type: functional, cell-based; settings: Homo sapiens, HEK293-EBNA; summary of the method: as §4
[31] = test system: NIH3T3; test: Effect on cell growth in nondividing Swiss 3T3 cells at 50 uM by MTS assay; type: functional, cell-based; settings: Mus musculus

## CC[C@]1(O)C[C@@H]2CN(CCc3c([nH]c4ccccc34)[C@@](C(=O)OC)(c3cc4c(cc3OC)N(C)[C@H]3[C@@](O)(C(=O)OC)[C@H](OC(C)=O)[C@]5(CC)C=CCN6CC[C@]43[C@@H]65)C2)C1 [VINBLASTINE]
[1]
  EC50: 0.0005 µM
[2]
  EC50: 0.0009 µM

## COc1ccc2c(c1N)C(=O)O[C@@H]2[C@H]1c2c(c(Br)c3c(c2OC)OCO3)CCN1C
[3]
  Activity: 81%
[4]
  Activity: 4%
[5]
  Activity: 15%

## COc1ccc2c(c1NCc1ccccc1)C(=O)O[C@@H]2[C@H]1c2c(cc3c(c2OC)OCO3)CCN1C
[6]
  Activity: 8%
[7]
  Activity: 29%
[8]
  Activity: 63%

## CNc1c(OC)ccc2c1C(=O)O[C@@H]2[C@H]1c2c(cc3c(c2OC)OCO3)CCN1C
[9]
  Activity: 8%
[10]
  Activity: 67%
[11]
  Activity: 25%

## COc1ccc2c(c1OC)C(=O)O[C@@H]2[C@H]1c2c(cc3c(c2OC)OCO3)CCN1C [NOSCAPINE]
[12]
  AUC: 345 ng·h/mL
[13]
  Vdss: 15.53 L/kg
[14]
  Activity: 50%
[15]
  Activity: 19%
[2]
  EC50: 25 µM
[16]
  bioavailability: 14.1%
[17]
  t1/2: 0.833 h
[18]
  Activity: 31%
[19]
  EC50: > 50 µM
[20]
  AUC: 524 ng·h/mL

## COc1ccc2c(c1N)C(=O)O[C@@H]2[C@H]1c2c(cc3c(c2OC)OCO3)CCN1C
[12]
  AUC: 350 ng·h/mL
[21]
  Activity: 7%
[1]
  EC50: 0.084 µM
[22]
  Vd: 8.47 L/kg
[23]
  clearance: 95.3 mL/min/kg
[24]
  Activity: inactive
[2]
  EC50: 0.097 µM
[16]
  bioavailability: 11.4%
[25]
  Activity: 1%
[26]
  half-life: 1.04 h
[27]
  Activity: 92%
[19]
  EC50: 0.3 µM
[20]
  AUC: 391 ng·h/mL

## COc1ccc2c(c1)C(=O)O[C@@H]2[C@H]1c2c(cc3c(c2OC)OCO3)CCN1C
[3]
  Activity: 90%
[4]
  Activity: 4%
[5]
  Activity: 6%

## COc1ccc2c(c1S)C(=O)O[C@@H]2[C@H]1c2c(cc3c(c2OC)OCO3)CCN1C
[6]
  Activity: 3%
[7]
  Activity: 7%
[8]
  Activity: 90%

## COc1ccc2c(c1OS(=O)(=O)C(F)(F)F)C(=O)O[C@@H]2[C@H]1c2c(cc3c(c2OC)OCO3)CCN1C
[14]
  Activity: 9%
[15]
  Activity: 56%
[18]
  Activity: 35%

## COc1cc2c(c(OC)c1OC)-c1ccc(OC)c(=O)cc1[C@@H](NC(C)=O)CC2
[28]
  Activity: 83%
[29]
  Activity: 14%
[30]
  Activity: 3%

## COc1ccc2c(c1O)C(=O)O[C@@H]2[C@H]1c2c(cc3c(c2OC)OCO3)CCN1C
[3]
  Activity: 88%
[12]
  AUC: 331 ng·h/mL
[1]
  EC50: 0.5 µM
[4]
  Activity: 3%
[22]
  Vd: 28.1 L/kg
[23]
  clearance: 101 mL/min/kg
[5]
  Activity: 9%
[2]
  EC50: 0.6 µM
[16]
  bioavailability: 22%
[26]
  half-life: 2.79 h
[31]
  Activity: inactive
[19]
  EC50: 0.7 µM
[20]
  AUC: 740 ng·h/mL
